Experimental data pooled from the literature.
Cell line: A549
Effect on: cell growth or viability

SMILES	technique	time	IC50 [µM]
COc1cccc(C(=O)O[C@@H]2CN3Cc4c(cc5c(c4OC)OCO5)[C@@]24C=C[C@H](OC)C[C@@H]34)c1	WST-1		> 10
C=CC(=O)Nc1cc(Nc2nc(N3CCc4sccc4C3)c3sccc3n2)c(OC)cc1N1CCN(C)CC1	MTT		1.96
Oc1ncnc2cc(Nc3nc(-c4ccc(C(F)(F)F)cc4)cs3)ccc12	MTT		14.8
Cc1ccc(-c2ccc(O)cc2)c(C(=C2C=CC(=O)C=C2)c2ccc(O)cc2)c1C#Cc1ccc(O)cc1	MTT	48 h	17.6
COc1ccccc1/C=C/CNCC(O)COc1ccc2ncccc2c1 (stereo not shown)	CCK-8	72 h	44.3
O=C(Nc1nnc(-c2cc3ccccc3[nH]2)s1)c1cc2c([nH]c3ccccc32)c(-c2ccc(Cl)cc2)n1	MTT	72 h	3.33
COc1cc2c(Nc3ccc(NC(=O)c4ccccc4)cc3)ncnc2cc1OCCCN1CCOCC1	MTS	48 h	3.2
O=C(NC(=S)N1CCCCC1)c1ccc2ccccc2c1		48 h	5.95
COc1ccc(NC(=O)Nc2ccc(OCc3nccc(OC)c3OC)cc2)cc1	MTT	72 h	16.7
O=C(N/N=C/c1cccn1CCN1CCCC1)Nc1cc2c(Nc3ccc(F)c(Cl)c3)ncnc2cc1O[C@H]1CCOC1	MTT	72 h	2.39
CC1=C(O)C(=O)C=C2C1=CC=C1[C@@]2(C)CC[C@@]2(C)[C@@H]3C[C@](C)(C(=O)OCCCBr)CC[C@]3(C)CC[C@]12C	MTT	48 h	4.95
CC(C)Cc1ccc(-c2nn(-c3ccc(S(C)(=O)=O)cc3)cc2/C=N\N=C2/NC(=O)CS2)cc1	MTT	48 h	3.44
CCc1c2c(nc3ccc(OC(=O)N4CCC(N5CCCCC5)CC4)cc13)-c1cc3c(c(=O)n1C2)COC(=O)[C@]3(O)CC	SRB	72 h	9.5
C[C@H]1Oc2cc(cnc2N)-c2c(nn(C)c2C#N)CN(C)C(=O)c2ccc(F)cc21			> 8.4
O=C(N/N=C/CN1CCCCC1)Nc1cc2c(Nc3ccc(F)c(Cl)c3)ncnc2cc1O[C@H]1CCOC1	MTT	72 h	4.2
O=C(NNC(=O)c1ccc(Nc2nccc(-c3ccc(Cl)cc3)n2)cc1)NC1CCCCC1	MTT	24 h	> 40
C=C(Cl)C(=O)Nc1cc(Nc2nc(N3CCc4sccc4C3)c3sccc3n2)c(OC)cc1N(C)CCN(C)C	MTT		1.51
CN(C)c1ccc2cc(C(=O)N[C@@H](CCCNC(=N)CCl)C(=O)NCc3ccccc3)ccc2c1		48 h	9.7
C=C(Cl)C(=O)Nc1cc(Nc2nc(N3CCSCC3)c3sccc3n2)c(OC)cc1N(C)CCN(C)C	MTT		0.098
COc1ccccc1/C=C/CNCC(O)COc1ccccc1 (stereo not shown)	CCK-8	72 h	17.4
CCN(CC)CCCn1cccc1/C=N/NC(=O)Nc1cc2c(Nc3ccc(F)c(Cl)c3)ncnc2cc1O[C@H]1CCOC1	MTT	72 h	2.36
O=C(/N=C1\S/C(=C\c2ccc(Cl)cc2)C(=O)N1C1CCCCC1)c1ccc2ccccc2c1		48 h	17.6
